The source made the active and inactive calls. No cut-off for these calls is given here.
Columns and labels:
[1] = Selectivity index, ratio of CC50 for human Lunet cells to EC50 for West Nile virus; format: toxicity; settings: read-out: Ratio CC50/EC50
[2] = system: West Nile virus; assay: Antiviral activity against West Nile virus after 2 days by luminometric method; format: functional, organism-based; settings: 48 h
[3] = system: Dengue virus; assay: Antiviral activity against DENV after 2 days by luminometric method; format: functional, organism-based; settings: 48 h
[4] = system: Hepatitis C virus; assay: Antiviral activity against Hepatitis C virus after 2 days by luminometric method; format: functional, organism-based, Hepacivirus hominis; settings: 48 h
[5] = Selectivity index, ratio of CC50 for human Lunet cells to EC50 for DENV; format: toxicity; settings: read-out: Ratio CC50/EC50
[6] = system: Human immunodeficiency virus; assay: Antiviral activity against HIV after 2 days by luminometric method; format: functional, organism-based; settings: Human immunodeficiency virus 1, 48 h
[7] = Selectivity index, ratio of CC50 for human Lunet cells to EC50 for Hepatitis C virus; format: toxicity; settings: read-out: Ratio CC50/EC50
[8] = Selectivity index, ratio of CC50 for human Lunet cells to EC50 for HIV; format: toxicity; settings: read-out: Ratio CC50/EC50
[9] = Cytotoxicity against MDCK cells assessed as alterations in normal cell morphology measured after 3 to 6 days by microscopic analysis; format: cell-based, Canis lupus familiaris; settings: dog
In short: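 Uninfected MDCK cultures in FCS-free Ultra MDCK medium with trypsin received five-fold compound dilutions (up to […]) for 3–6 days at 35 °C. Microscopy scored morphology, and MCC was taken as the lowest concentration causing minimal rounding, shrinking or lysis.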

[10] = system: Human alphaherpesvirus 1; assay: Antiviral activity against Herpes simplex virus type 1 infected in human HEL299 cells assessed as inhibition of virus-induced cytopathic effect after 3 to 6 days by MTS assay; format: functional, organism-based
[11] = system: Coxsackievirus B4; assay: Antiviral activity against Coxsackie B4 virus infected in human HeLa cells assessed as inhibition of virus-induced cytopathic effect after 3 to 6 days by MTS assay; format: functional, organism-based
[12] = system: Human respirovirus 3; assay: Antiviral activity against Parainfluenza virus 3 infected in African green monkey Vero cells assessed as inhibition of virus-induced cytopathic effect after 3 to 6 days by MTS assay; format: functional, organism-based
[13] = target: T1, Dihydrofolate reductase (Homo sapiens, UniProt P00374); assay: Binding affinity to human recombinant DHFR using dihydrofolate as substrate after 180 secs by spectrophotometric method
T1 sequence (P00374 whole entry): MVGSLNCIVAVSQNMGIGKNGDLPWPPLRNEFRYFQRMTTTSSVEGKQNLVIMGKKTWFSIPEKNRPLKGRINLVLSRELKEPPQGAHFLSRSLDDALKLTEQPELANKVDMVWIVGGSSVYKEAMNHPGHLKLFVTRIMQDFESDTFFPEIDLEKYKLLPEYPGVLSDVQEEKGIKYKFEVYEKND
In short: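 Recombinant human DHFR (0.42 μM) in TES buffer with inhibitor, 60 μM DHF, and 120 μM NADPH added last to start the reaction. Absorbance at 340 nm was followed for 180 s. Six concentrations (1–32 μM) were run in duplicate. IC50 came from Dixon plots assuming competitive inhibition. Ki = IC50/(1+[S]/Km), with DHF Km 5 μM.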

[14] = system: Human adenovirus 2; assay: Antiviral activity against Human adenovirus type 2 infected in human HEL299 cells assessed as inhibition of virus-induced cytopathic effect after 3 to 6 days by MTS assay; format: functional, organism-based
[15] = system: Human immunodeficiency virus; assay: Antiviral activity against HIV; format: functional, organism-based
[16] = system: Respiratory syncytial virus; assay: Potency index, ratio of ribavirin EC50 to compound EC50 for Respiratory syncytial virus Long infected in human HeLa cells; format: functional
[17] = system: Sindbis virus; assay: Antiviral activity against Sindbis virus infected in African green monkey Vero cells assessed as inhibition of virus-induced cytopathic effect after 3 to 6 days by MTS assay; format: functional, organism-based
[18] = Selectivity index, ratio of CC50 for MDCK cells to EC50 for Influenza B virus B/Ned/537/05 infected in MDCK cells; format: toxicity, cell-based; settings: dog, read-out: Ratio CC50/EC50
In short: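 Selectivity index for influenza B in MDCK was calculated as MTS-based CC50 divided by MTS-based EC50, both measured in parallel in the same assay.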

[19] = system: Respiratory syncytial virus; assay: Antiviral activity against Respiratory syncytial virus Long infected in human HeLa cells assessed as inhibition of virus-induced cytopathic effect after 3 to 6 days by MTS based microscopy; format: functional, organism-based
[20] = system: Vaccinia virus; assay: Antiviral activity against Vaccinia virus infected in human HEL299 cells assessed as inhibition of virus-induced cytopathic effect after 3 to 6 days by MTS assay; format: functional, organism-based; settings: Orthopoxvirus vaccinia
[21] = Cytotoxicity against human HeLa cells assessed as alterations in normal cell morphology measured after 3 to 6 days by microscopic analysis; format: cell-based
In short: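 Mock-infected HeLa cultures in 2% FCS medium received serial five-fold dilutions […] for 3–6 days at 37 °C. MCC was the lowest concentration giving microscopically visible minimal change in cell morphology (rounding, shrinking, lysis).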

[22] = system: Influenza A virus; assay: Antiviral activity against Influenza A virus (A/Puerto Rico/8/34(H1N1)) infected in MDCK cells assessed as protection against virus-induced reduction in cell viability after 3 to 6 days by MTS assay; format: functional, organism-based; settings: A/Puerto Rico/8/1934(H1N1)
In short: (§1)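 MDCK cells seeded at 9000/well and infected one day later (semiconfluent) with 100 CCID50 virus. Medium was FCS-free Ultra MDCK with 2 μg/mL TPCK-trypsin. Serial five-fold compound dilutions (top 100 μM) were added with the virus, followed by 3–6 days at 35 °C. MTS read-out gave % protection versus virus and mock controls. EC50 was interpolated from semi-log curves; mean of two or three experiments.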

[23] = system: Vero; assay: Cytotoxicity against African green monkey Vero cells assessed as reduction in cell viability measured after 3 to 6 days by MTS assay; format: cell-based; settings: chlorocebus sabaeus
[24] = system: MDCK; assay: Cytotoxicity against MDCK cells assessed as reduction in cell viability measured after 3 to 6 days by MTS assay; format: cell-based, Canis lupus familiaris; settings: dog
In short: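 Mock-infected MDCK plates were run in parallel (FCS-free Ultra MDCK medium with TPCK-trypsin) with serial five-fold dilutions up to […], 35 °C for 3–6 days. CC50 was interpolated from semi-log dose-response curves; mean of two or three experiments.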

[25] = system: Punta Toro virus; assay: Antiviral activity against Punta Toro virus infected in African green monkey Vero cells assessed as inhibition of virus-induced cytopathic effect after 3 to 6 days by MTS assay; format: functional, organism-based
[26] = system: Human coronavirus 229E; assay: Antiviral activity against Human coronavirus 229E infected in human HEL299 cells assessed as inhibition of virus-induced cytopathic effect after 3 to 6 days by MTS assay; format: functional, organism-based
[27] = system: Yellow fever virus; assay: Antiviral activity against Yellow fever virus infected in African green monkey Vero cells assessed as inhibition of virus-induced cytopathic effect after 3 to 6 days by MTS assay; format: functional, organism-based
[28] = system: Influenza B virus; assay: Antiviral activity against Influenza B virus B/Ned/537/05 infected in MDCK cells assessed as protection against virus-induced reduction in cell viability after 3 to 6 days by MTS assay; format: functional, organism-based; settings: B/Ned/537/05, MDCK; in short: as §1
[29] = system: Vesicular stomatitis virus; assay: Antiviral activity against Vesicular stomatitis virus infected in human HEL299 cells assessed as inhibition of virus-induced cytopathic effect after 3 to 6 days by MTS assay; format: functional, organism-based
[30] = system: Mammalian orthoreovirus 1; assay: Antiviral activity against Reovirus-1 infected in African green monkey Vero cells assessed as inhibition of virus-induced cytopathic effect after 3 to 6 days by MTS assay; format: functional, organism-based
[31] = system: Human alphaherpesvirus 2; assay: Antiviral activity against Herpes simplex virus type 2 infected in human HEL299 cells assessed as inhibition of virus-induced cytopathic effect after 3 to 6 days by MTS assay; format: functional, organism-based
[32] = Selectivity index, ratio of MCC for human HeLa cells to EC50 for Respiratory syncytial virus Long infected in human HeLa cells; format: toxicity, cell-based; settings: read-out: Selectivity Index
In short: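 Selectivity index for RSV Long in HeLa was calculated as microscopic MCC divided by CPE-based microscopic EC50 from parallel infected and mock-infected cultures.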

[33] = system: Influenza B virus; assay: Potency index, ratio of ribavirin EC50 to compound EC50 for Influenza B virus B/Ned/537/05 infected in MDCK cells; format: functional

Structure (SMILES) | MCC [9] [nM] | Activity [10] | Activity [11] | Activity [12] | Ki [13] [nM] | Activity [14] | Activity [15] | Activity [17] | EC50 [19] [nM] | Activity [20] | MCC [21] [µM] | EC50 [22] [nM] | Activity [23] | CC50 [24] [nM] | Activity [25] | Activity [26] | Activity [27] | EC50 [28] [nM] | Activity [29] | Activity [30] | also measured
Cc1cn(-c2ccc(NC(=O)Nc3ccccc3C)cc2)nn1 |  |  |  |  |  |  |  |  |  |  |  |  |  |  |  |  |  |  |  |  | selectivity ratio [1]: 162; EC50 [2]: 970 to 16500 nM; EC50 [3]: 970 to 16500 nM; EC50 [4]: 970 to 16500 nM; selectivity ratio [5]: 162; EC50 [6]: 970 to 16500 nM; selectivity ratio [7]: 162; selectivity ratio [8]: 162
NC1=NC2(CCN(C(=O)Nc3ccc(F)cc3)CC2)N(c2cccc(Cl)c2)C(N)=N1 | ≥ 160 | inactive | inactive | inactive | 530 | inactive | inactive | inactive | 1800 | inactive | ≥ 100 | > 100000 | Non-Toxic | 51000 | inactive | inactive | inactive | 190 | inactive | inactive | Ratio EC50 [16]: 3; selectivity ratio [18]: 268; Activity [31]: inactive; selectivity ratio [32]: 56
CCS(=O)(=O)N1CCC2(CC1)N=C(N)N=C(N)N2CCOC | > 100000 | inactive | inactive | inactive | 1400 | inactive | inactive | inactive | > 100000 | inactive | > 100 | > 100000 | Non-Toxic | > 100000 | inactive | inactive | inactive | 3000 | inactive | inactive | Activity [31]: inactive
Cc1ccc(C(=O)N2CCC3(CC2)N=C(N)N=C(N)N3c2cccc(Cl)c2)cc1 | ≥ 800 | inactive | inactive | inactive | 640 | inactive | inactive | inactive | 400 | inactive | ≥ 100 | > 100000 | Non-Toxic | 18000 | inactive | inactive | inactive | 290 | inactive | inactive | Ratio EC50 [33]: 11; Ratio EC50 [16]: 15; selectivity ratio [18]: 62; Activity [31]: inactive; selectivity ratio [32]: 250
